The text below walks through data of ChEMBL document CHEMBL4706553, “Discovery of potent small molecule PROTACs targeting mutant EGFR” (Eur J Med Chem, 2020).

The structures appear in SMILES notation. The source made the active and inactive calls. No cut-off for these calls is given here.

Experiment [1] concerns von Hippel-Lindau disease tumor suppressor/Epidermal growth factor receptor (Homo sapiens), P00533+P40337 [L858R,T790M]. Description: Protac activity at VHL/EGFR L858R/T790M mutant in human H1975 cells assessed as induction of degradation of EGFR at 333 nM incubated for 48 hrs measured after compound wash-out for 48 hrs by Western blot analysis. In kind it is cell-based. Particulars: NCI-H1975. In a few lines: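 H1975 cells (RPMI-1640, 10% heat-inactivated FBS) exposed to 333 nM for 48 h. Medium then replaced with compound-free medium, and lysates collected at the stated times. EGFR read by Western blot; n = 2.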
Background: In western blotting, separated proteins are transferred to a membrane and probed.

In experiment [2] the test system is von Hippel-Lindau disease tumor suppressor/Epidermal growth factor receptor (Homo sapiens), P00533+P40337 [UNDEFINED MUTATION]. Description: Protac activity at VHL/EGFR del19 mutant in human HCC827 cells assessed as induction of EGFR degradation at 33 nM by Western blot analysis. It counts as cell-based. To be noted: time 12-72 hrs, TDE = time-dependent effect. The method in brief:
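Time course in HCC827 cells at 33 nM, with protein harvested at each stated time point. EGFR^del19 detected by Western blot.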

Experiment [3] relates to von Hippel-Lindau disease tumor suppressor/Epidermal growth factor receptor (Homo sapiens), P00533+P40337 [L858R,T790M]. Description: Protac activity at VHL/EGFR L858R/T790M mutant in human H1975 cells assessed as induction of degradation of EGFR at 1 uM pretreated with autophagy inhibitor, chloroquine for 2 hrs followed by incubation with compound for 24 hrs by Western blot analysis. It counts as cell-based. Particulars: NCI-H1975. The method in brief: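 H1975 cells pretreated with chloroquine for 2 h, then exposed to compound for 24 h. EGFR level by Western blot; n = 3.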

In experiment [4] the test system is HCC827. Description: Induction of apoptosis in human HCC827 cells assessed as apoptotic cells at 10 nM measured after 48 hrs by AnnexinV-FITC/propidium iodide staining based flow cytometry analysis relative to control. It counts as functional. The method in brief:
(§1)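 To measure apoptosis, cells were seeded at 0.5–1 × 10⁶ per well, grown 24 h, then treated for 48 h. Collected cells were stained with an Annexin V-FITC apoptosis detection kit following its instructions, and apoptosis rate was read by flow cytometry. n = 2.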
In general terms: In flow cytometry, cells or beads pass a laser one at a time.

The subject of experiment [5] is NCI-H1975. Description: Induction of apoptosis in human NCI-H1975 cells at 333 to 1000 nM measured after 48 hrs by AnnexinV-FITC/propidium iodide staining based flow cytometry analysis. In kind it is functional, cell-based. Particulars: dose 333-1000 nM. In a few lines:
as §1

Experiment [6] concerns von Hippel-Lindau disease tumor suppressor/Epidermal growth factor receptor (Homo sapiens), P00533+P40337 [UNDEFINED MUTATION]. Description: Protac activity at VHL/EGFR del19 mutant in human HCC827 cells assessed as induction of EGFR degradation at 33 nM incubated for 24 hrs measured following drug wash-out for 48 hrs by Western blot analysis. In kind it is cell-based. In a few lines:
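HCC827 cells (RPMI-1640, 10% heat-inactivated FBS, 1% sodium pyruvate, 1% glutamine, 37 °C, 5% CO₂) treated at 33 nM for 24 h. Medium then replaced with compound-free medium, and protein harvested at the stated times. EGFR read by Western blot; n = 2.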

In experiment [7] the test system is NCI-H1975. Description: Effect on Akt protein expression in human H1975 cells at 0.1 to 1 uM incubated for 48 hrs by Western blot analysis. To be noted: dose 0.1-1 µM. It counts as functional, cell-based.
The subject of experiment [8] is von Hippel-Lindau disease tumor suppressor/Epidermal growth factor receptor (Homo sapiens), P00533+P40337 [L858R,T790M]. Description: Protac activity at VHL/EGFR L858R/T790M mutant in human H1975 cells assessed as induction of degradation of EGFR at 0.1 uM pretreated with mTOR inhibitor, rapamycin for 8 hrs followed by incubation with compound for 16 hrs by Western blot analysis. In kind it is cell-based. To be noted: NCI-H1975. In a few lines: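 H1975 cells given rapamycin at the stated concentrations for 8 h, then compound for 16 h. EGFR by Western blot; n = 3.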

For experiment [9], the target named is von Hippel-Lindau disease tumor suppressor/Epidermal growth factor receptor (Homo sapiens, UniProt P00533+P40337). Description: Protac activity at VHL/EGFR in human A431 cells assessed as induction of degradation of EGFR at 0.1 to 3.3 uM incubated for 48 hrs by Western blot analysis. It counts as cell-based. To be noted: A-431, dose 0.1-3.3 µM.
Experiment [10] relates to von Hippel-Lindau disease tumor suppressor/Epidermal growth factor receptor (Homo sapiens), P00533+P40337 [L858R,T790M]. Description: Protac activity at VHL/EGFR L858R/T790M mutant in human H1975 cells assessed as induction of degradation of EGFR by measuring reduction in Akt phosphorylation at 100 nM incubated for 48 hrs by Western blot analysis. In kind it is cell-based. To be noted: NCI-H1975. The method in brief:
(§2)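 HCC827 or H1975 cells treated at the stated concentrations for 48 h. Lysates probed by Western blot for EGFR, P-EGFR, Akt and P-Akt (each 1:1000); n = 2.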

Experiment [11] concerns NCI-H1975. Description: Induction of cell cycle arrest in human NCI-H1975 cells assessed as accumulation at G1 phase measured at 333 to 1000 nM measured after 48 hrs by propidium iodide staining based flow cytometry analysis. It counts as functional. To be noted: dose 333-1000 nM. The method in brief: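 Cell cycle: cells were seeded at 0.5–1 × 10⁶ per well for 24 h, then treated 48 h. They were collected and washed twice in PBS, stained with PI/RNase at 37 °C for 15 min, and analysed by flow cytometry. n = 2.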

Experiment [12] has as its system von Hippel-Lindau disease tumor suppressor/Epidermal growth factor receptor (Homo sapiens), P00533+P40337 [UNDEFINED MUTATION]. Description: Protac activity at VHL/EGFR del19 mutant in human HCC827 cells assessed as induction of EGFR degradation at 0.1 to 0.3 nM precultured in medium without FBS followed by incubation with compound for 16 hrs by Western blot analysis. It counts as cell-based. To be noted: dose 0.1-0.3 nM. In a few lines:
(§3)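 HCC827 or H1975 cells precultured 8 h in medium with or without FBS, then treated at the stated concentrations for 16 h. EGFR protein by Western blot; n = 3.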

In experiment [13] the test system is HCC827. Description: Induction of apoptosis in human HCC827 cells assessed as apoptotic cells at 100 nM measured after 48 hrs by AnnexinV-FITC/propidium iodide staining based flow cytometry analysis relative to control. In kind it is functional. The method in brief: as §1
The subject of experiment [14] is von Hippel-Lindau disease tumor suppressor/Epidermal growth factor receptor (Homo sapiens), P00533+P40337 [UNDEFINED MUTATION]. Description: Protac activity at VHL/EGFR del19 mutant in human HCC827 cells assessed as induction of EGFR degradation at 333 nM measured after 24 hrs by Western blot analysis. It counts as cell-based. The method in brief: (§4)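 HCC827 cells seeded at 0.5–1 × 10⁶ per well, grown 24 h, then treated at the stated concentrations for 24 h. EGFR^del19 level by Western blot with anti-EGFR antibody and β-actin loading control.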

Experiment [15] has as its system von Hippel-Lindau disease tumor suppressor/Epidermal growth factor receptor (Homo sapiens), P00533+P40337 [L858R,T790M]. Description: Protac activity at VHL/EGFR L858R/T790M mutant in human H1975 cells assessed as induction of degradation of EGFR at 100 to 333 nM precultured in medium without FBS followed by incubation with compound for 16 hrs by Western blot analysis. To be noted: NCI-H1975, dose 100-333 nM. It counts as cell-based. In a few lines:
as §3

The test system is the same in experiment [16]. Description: Protac activity at VHL/EGFR L858R/T790M mutant in human H1975 cells assessed as induction of degradation of EGFR by measuring reduction in EGFR phosphorylation at 100 nM incubated for 48 hrs by Western blot analysis. It counts as cell-based. Particulars: NCI-H1975. The method in brief:
as §2

The subject of experiment [17] is von Hippel-Lindau disease tumor suppressor/Epidermal growth factor receptor (Homo sapiens), P00533+P40337 [UNDEFINED MUTATION]. Description: Protac activity at VHL/EGFR del19 mutant in human HCC827 cells assessed as induction of EGFR degradation at 0.033 uM pretreated with VHL ligand, VHL-Ac for 2 hrs followed by incubation with compound for 24 hrs by Western blot analysis. In kind it is cell-based.

For experiment [18] the test system is unchanged. Description: Protac activity at VHL/EGFR del19 mutant in human HCC827 cells assessed as induction of EGFR degradation at 1 to 33 nM incubated for 24 hrs by Western blot analysis. In kind it is cell-based. Particulars: dose 1-33 nM. In a few lines: as §4
Experiment [19] shares this test system. Description: Protac activity at VHL/EGFR del19 mutant in human HCC827 cells assessed as induction of EGFR degradation at 0.033 uM pretreated with EGFR inhibitor, F for 2 hrs followed by incubation with compound for 24 hrs by Western blot analysis. It counts as cell-based.

For `Cc1ncsc1-c1ccc(CNC(=O)[C@@H]2C[C@@H](O)CN2C(=O)[C@@H](NC(=O)CCCCCCN2CCN(c3ccc(Nc4ncc5nc(Nc6ccccc6)n(C6CCCC6)c5n4)cc3)CC2)C(C)(C)C)cc1`, the outcome (in experiment [1]; in experiment [8]; in experiment [10]; in the experiment with NCI-H1975 [11]; in [12]; in experiment [15]) was Active. Besides, the result in experiment [16] and in experiment [18] was Active. For the same molecule, the Activity entry in [2] was “Tde”; in the experiment on HCC827 [4], 31.07%; with HCC827 [13] it was 44.8%. The outcome (in [3]; in the experiment with NCI-H1975 [5]; in experiment [6]; with NCI-H1975 [7]; in experiment [9]; in experiment [14]) was inactive. The outcome in experiment [17] and in experiment [19] was inactive.
